Compounds with a hit are over-represented: about 3.9% of the library has one in this group of screens.
APP 5'UTR act: activators of APP 5'UTR luciferase reporter, primary screen, SH-SY5Y cells; activation, % at 2 µM; AID 1276, 2008; SH-SY5Y APP 5'UTR luciferase reporter, luminescence; zero percent = DMSO vehicle wells; 190,000 tested, 1% active;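 active = activation above a set limit, based on mean plus 3 SD of controls, cut at about 140% in these data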
NF-kB neuron act: activators of NF-kB expression in neurons, primary screen, cell-based, HTS; human neuronal cells, NF-kB reporter expression; hits give high values; fold change at 12.5 µM; 190,000 tested, 1.6% active; in the data active = fold change above about 3.3
Pf gamet viab: late stage P. falciparum gametocyte viability inhibitors, primary screen, ATP luminescence, HTS; 150,000 tested, 0.065% active; P. falciparum stage V gametocytes, 24 h; inhibition, % at 10.9 µM; AID 743093, 2013;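 active = inhibition above the mean plus 3 SD of compounds within the control limits, set per campaign, cut at about 38% in these data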;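 note: 0% = DMSO wells and 100% = medium only without gametocytes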
STAT3 act-1: IL-6 driven STAT3 reporter potentiators, primary screen, U3A cells, luciferase, luminescence, MLSCN library | IL-6 STAT3-luciferase reporter; 100% = signal with IL-6 EC80 alone | activation (% of control), % at 5.6 µM | 190,000 tested, 0.91% active | AID 871, 2007;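 active = activation above the screen-wide mean of compound activation plus 3 SD, cut at about 130% in these data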;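 note: 0% = background luminescence of wells with medium and substrate only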
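system = STAT3-luciferase reporter U3A cells | reagent = IL-6 stimulus at 33 ng/mL final | timing = 1 h compound pre-exposure, 6 h IL-6 stimulation, 37 °C | measured by = luminescence | evaluation = % activation versus median of IL-6-stimulated wells | control set = IL-6-only wells as 100% reference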
STAT1 blocker: STAT1 signaling inhibitors, primary screen, cell-based, HTS, luciferase reporter. NIH 3T3 STAT1-luciferase reporter, IFN-gamma, luminescence. inhibition, % at 5.5 µM. 200,000 tested, 0.35% active;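 active = inhibition above a set limit, the mean inhibition across all tested compounds plus 3 SD, cut at about 34% in these data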;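 note: 0% = IFN-gamma with DMSO and 100% = IFN-gamma with 300 µM nifuroxazide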
STAT1 act-1: STAT1 signaling activators, primary screen, cell-based, HTS, luciferase reporter | NIH 3T3 STAT1-luciferase reporter, IFN-gamma, luminescence; 100% = IFN-gamma alone, no compound | activation (% of control), % at 5.5 µM | 200,000 tested, 2.6% active | AID 932, 2007;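 active = activation above the screen-wide mean activation plus 3 SD, cut at about 130% in these data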;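 note: raw ratio to IFN-gamma control signal so 100% means no change and 0% no light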
STAT3 act-2: STAT3 reporter potentiators, retest of hits, confirmation, U3A cells, luciferase, luminescence | shares compounds with STAT3 act-1 | IL-6 potentiation; U3A cells lack STAT1; 100 means same as IL-6 alone | potentiation (% of control), % at 5.7 µM | 1,200 tested, 64% active | AID 1267, 2008;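 active = percent activation of the STAT3 luciferase reporter above a set limit taken from the earlier primary screen, cut at about 130% in these data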;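 note: 0% = background signal of medium plus substrate and 100% = median of IL-6 with DMSO wells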
NFkB act STAT3ct: NF-kB reporter activators in human cells, counter-screen for STAT3 activator project. shares compounds with STAT3 act-1. NF-kappaB reporter activation. activation (% of control), % at 5.7 µM. 1,200 tested, 11% active; in the data active = activation above about 120%;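 note: reporter induced by TNF-alpha stimulation; 100% = median of stimulated DMSO wells and 0% = no signal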
STAT1 act-2: STAT1 reporter activators, IFN-gamma induced, counter-screen for STAT3 activator project, cell-based, NIH 3T3, luciferase luminescence | 1,200 tested, 13% active | activation (% of control), % at 5.7 µM | shares compounds with STAT3 act-1 | AID 1318, 2008 | NIH 3T3 STAT1-luciferase reporter;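 active = activation above the solvent-only control well mean plus 3 SD, set per screening run, cut at about 120% in these data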;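 note: 100% = IFN-gamma with DMSO median signal so 100% means no change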
Starred values were filed as active, the others as inactive; nt = no result shown.

SMILES	APP 5'UTR act	NF-kB neuron act	Pf gamet viab	STAT3 act-1	STAT1 blocker	STAT1 act-1	STAT3 act-2	NFkB act STAT3ct	STAT1 act-2
NC(=O)c1cc([N+](=O)[O-])ccc1NCc1cccc2ccccc12	nt	nt	20	nt	nt	nt	nt	nt	nt
CN(Cc1ccccc1)Cc1c[nH]c2ccccc12	5	1.1	nt	158*	-2	102	141*	102	95
O=C(NC(=S)Nc1nc(-c2ccccc2)cs1)c1ccco1	2	1.5	25	139*	0	98	140*	103	95
C[C@H](CO)N1C[C@H](C)[C@@H](CN(C)C(=O)Nc2ccc(C(F)(F)F)cc2)Oc2ccc(NS(=O)(=O)c3cn(C)cn3)cc2C1=O	nt	nt	-2	nt	nt	nt	nt	nt	nt
CSCCC1NC(=O)N(C(C)C(=O)Nc2cc(Cl)cc(Cl)c2)C1=O (stereo not given)	-5	1.1	2	102	-5	105	nt	nt	nt
CC(C)(C)c1ccccc1NC(=O)c1c(O)c2cccc3c2n(c1=O)CC3	18	0.87	nt	149*	3	95	144*	105	99
Cc1ccc(OCC(=O)c2c[nH]c3ccccc23)c([N+](=O)[O-])n1	13	1.1	-11	158*	-19	116	165*	103	107
Cc1ccc(OC(=O)c2oc3ccc(F)cc3c2C)c(C)c1	1	2.8	0	159*	6	95	137*	110	94
c1ccc(-n2cnnc2SCc2nc3ccccc3s2)cc1	57	1.2	-4	140*	-21	119	152*	122*	132*
COC(=O)C1CCN(C(=O)COC(=O)Cc2c[nH]c3ccccc23)CC1	-5	0.99	-13	140*	6	95	131	100	94
COC(=O)c1ccccc1NC(=O)C(C)Oc1ccccc1 (stereo not given)	-10	0.97	nt	98	5	95	nt	nt	nt
O=C(NC(=S)Nc1nc2c(s1)CCCC2)c1ccc(C(=O)c2ccccc2)cc1	-5	1.1	nt	90	8	92	nt	nt	nt
Cc1cc(SCC(=O)c2cc3ccccc3o2)nc2ccccc12	11	1.2	-15	146*	4	96	150*	107	95
CC(C)c1nc2oc3ccccc3c(=O)c2c(=O)n1-c1ccccc1	19	1.7	nt	159*	-3	103	132	103	113
Cc1c(/C=C/C(=O)c2cccs2)cnn1C	11	2.3	nt	98	-8	104	nt	nt	nt
CC(C)(O)[C@H](O)Cc1cc2ccc(=O)oc2cc1O[C@@H]1O[C@H](CO)[C@@H](O)[C@H](O)[C@H]1O	nt	nt	22	nt	nt	nt	nt	nt	nt
COc1ccc(Br)cc1C(=O)Nc1cccc(C)c1	15	1.1	-26	157*	2	98	139*	107	95
Cc1nn(-c2ccccc2)c(Cl)c1/C=N/NC(=O)c1ccccc1NS(=O)(=O)c1cccs1	-34	1	4	104	1	99	nt	nt	nt
COc1ccc(OC)c(C(=O)Cn2c3[n+](c4ccc(C(F)(F)F)cc42)CCCCC3)c1	11	0.94	-16	98	-5	103	nt	nt	nt
COc1cccc(-c2nn(C)c3sc(C(=O)NCc4ccco4)cc23)c1	-10	0.4	nt	92	7	94	nt	nt	nt
COc1ccc(NS(=O)(=O)c2cccc(NC(=O)CCS(=O)(=O)c3ccccc3)c2)cc1	-11	0.85	14	93	7	93	nt	nt	nt
COc1cccc(OC)c1C(=O)NC(=S)Nc1ccc2c(c1)Cc1ccccc1-2	14	0.99	13	150*	0	100	131	101	100
CCC(C)(C)NC(=O)C(c1ccc(F)cc1)N(Cc1ccccc1)C(=O)c1cnccn1 (stereo not given)	18	0.87	9	114	3	97	nt	nt	nt
CCOC(=O)N1CCN(C(=S)NC(=O)c2ccc(Br)cc2)CC1	28	0.96	5	118	3	96	nt	nt	nt
Oc1cccc(C2c3[nH]c4ccccc4c3CCN2Cc2ccc3c(c2)CCO3)c1 (stereo not given)	2	0.9	-16	141*	12	87	142*	104	94
SMILES	APP 5'UTR act	NF-kB neuron act	Pf gamet viab	STAT3 act-1	STAT1 blocker	STAT1 act-1	STAT3 act-2	NFkB act STAT3ct	STAT1 act-2
Cc1ccc[n+](CC(=O)c2ccc(Br)cc2)c1C	nt	nt	-6	nt	nt	nt	nt	nt	nt
CN(C)/C=C1\SC(=S)N(N2C(=O)C3C4C=CC(C4)C3C2=O)C1=O (stereo not given)	-4	1.2	2	100	-2	100	nt	nt	nt
NNC(=O)c1cc2ccccc2cc1NS(=O)(=O)c1ccccc1	nt	nt	5	nt	nt	nt	nt	nt	nt
CC1CCN(CCCNC(=O)c2ccc(Cn3c(=S)[nH]c4ccc(Br)cc4c3=O)cc2)CC1	0	0.66	nt	112	-2	101	nt	nt	nt
COc1ccc(COc2cc(-c3cccc(OC)c3)nc3ccc(NC(=O)c4ccc(N(C)C)cc4)cc23)cc1	-11	0.53	nt	136*	-7	107	92	99	104
CCOCCCNC(=O)c1ccccc1OC1CCN(S(C)(=O)=O)CC1	-2	1.1	-33	102	-6	104	nt	nt	nt
CC(=O)N1CCC(=NNc2nc3ccccc3[nH]2)CC1	124	0.9	nt	143*	-29	127	144*	112	110
CC(=O)Nc1cccc(N/C=C(\C=O)c2nc3ccccc3o2)c1	46	0.74	-12	171*	-10	109	176*	115	112
CCOC(=O)c1cnc(-c2ccccc2)nc1N(C)C	92	1.9	nt	173*	-18	116	155*	116	136*
Cc1ccc(-n2nc(C)c3c2OC(N)=C(C#N)C3c2cccs2)cc1 (stereo not given)	2	0.88	nt	142*	11	90	157*	110	94
Cc1ccsc1-c1ccnc(-n2cccc2)n1	8	0.71	1	146*	-5	105	128	105	102
O=C(/C=C/c1ccccc1)NCCc1c[nH]c2ccccc12	nt	nt	-8	nt	nt	nt	nt	nt	nt
CCCCN1CC(=O)N2[C@H]3c4ccc(OC)cc4OC[C@@H]3[C@H](C(=O)OCC)[C@]2(C)C1=O	nt	nt	-31	nt	nt	nt	nt	nt	nt
Cc1ccc(-n2c(=S)[nH]c3sc4c(c3c2=O)CCC4)cc1	3	1	-13	137*	-2	100	116	110	105
Cc1onc(-c2c(Cl)cccc2Cl)c1CO/N=C(\C#N)c1c(Cl)cccc1Cl	nt	nt	10	nt	nt	nt	nt	nt	nt
COCCN(C(=S)Nc1cccc(C)c1)C(C)c1cccnc1 (stereo not given)	-6	0.88	7	106	-4	104	nt	nt	nt
Clc1ccc(/C=C\c2nccc3c2[nH]c2ccccc23)cc1	-5	1.4	0	148*	-4	103	145*	108	100
CCC(c1nnc(SCc2nc3ccccc3s2)n1Cc1ccccc1)N(C)C (stereo not given)	43	1	17	152*	-18	117	141*	117	117
N/C(=N\OC(=O)c1cccc(Br)c1)c1ccc(Br)cc1	-5	0.98	nt	124	2	98	nt	nt	nt

Source: PubChem BioAssay
